In ChEMBL document CHEMBL1126304 (J Med Chem, 1992):
Active and inactive are the calls of the source. No cut-off for these calls is given here.

Assays:
[1] = system: Felis catus; assay: In vivo activity against gastric secretion in conscious cat; type: functional, Stomach
[2] = species: Cavia porcellus; assay: In vitro activity against gastric secretion in isolated guinea pig stomach; type: functional
[3] = target: Histamine H2 receptor (Cavia porcellus) (UniProt P47747); assay: Intrinsic activity against histamine H2 receptor; type: functional
Chain of Histamine H2 receptor (Cavia porcellus) (P47747 whole entry): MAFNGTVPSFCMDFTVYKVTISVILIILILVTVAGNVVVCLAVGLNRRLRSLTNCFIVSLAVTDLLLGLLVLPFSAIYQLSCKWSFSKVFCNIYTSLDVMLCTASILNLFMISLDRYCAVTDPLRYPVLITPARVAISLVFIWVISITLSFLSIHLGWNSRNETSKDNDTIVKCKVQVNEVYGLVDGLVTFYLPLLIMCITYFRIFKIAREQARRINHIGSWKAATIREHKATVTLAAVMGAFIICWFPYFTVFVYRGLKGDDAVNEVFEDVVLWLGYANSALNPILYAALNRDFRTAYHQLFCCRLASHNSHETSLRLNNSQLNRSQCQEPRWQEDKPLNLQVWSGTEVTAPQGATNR

[4] = target: Histamine H2 receptor (Cavia porcellus, UniProt P47747); assay: Compound is evaluated for histamine H2 receptor agonistic activity in guinea pig cerebral cortex using [3H]tiotidine as radioligand; type: functional, tissue-based
Chain of Histamine H2 receptor (P47747 whole entry): as above
Procedure, shortened: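 H2-receptor binding measured on guinea pig cerebral cortex preparations by displacement of [3H]tiotidine. Displacement curves were fitted by nonlinear regression.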

[5] = target: Histamine H2 receptor (Cavia porcellus) (UniProt P47747); assay: Histamine H2 receptor agonistic activity in guinea pig right atrium; type: functional, tissue-based; conditions: Cardiac atrium
[6] = system: Felis catus; assay: In vivo activity against gastric secretion in conscious cat; not active; type: functional, organism-based; conditions: Stomach

SMILES | Intrinsic activity [3] | Kd [4] | pD2 [5] | other results
CNCCc1cnc(N)s1 |  |  |  | pD2 [1]: 6.52; pD2 [2]: 6.02
Cc1ncsc1CCN | 0.96 | 355 µM | 4.67 | 
NCCc1csc(N)n1 | 0.94 | 110 µM | 4.6 | 
CN(C)CCc1cnc(N(C)C)s1 |  |  |  | pD2 [6]: inactive
Cc1nc(C)c(CCN)s1 | 0.97 | 174 µM | 3.78 | 
Cc1nc(N)sc1CCN | 0.95 | 5.01 µM |  | 
N=C(NCCCc1c[nH]cn1)NCCC(c1ccc(F)cc1)c1ccccn1 (stereo not drawn) |  |  | 8 | 
NCCc1cnc(N)s1 | 1 | 15.1 µM | 5.51 | pD2 [1]: 6.1
N=C(NCCCc1c[nH]cn1)NCCC(c1ccccc1)c1ccccc1 |  |  | 7.7 | 
CNc1ncc(CCN(C)C)s1 |  |  |  | pD2 [6]: inactive
NCCc1c[nH]cn1 | 1 |  |  | 
CN(C)CCc1cnc(N)s1 |  |  |  | pD2 [1]: 6.3; pD2 [2]: 5.81
CN(C)CCCSC(=N)N | 1.06 | 26.3 µM | 5.67 | 
N=C(N)NCCCc1c[nH]cn1 |  |  | 4.7 | 
